Assay results reported in ChEMBL document CHEMBL3102711 (Eur J Med Chem, 2014).
The source made the active and inactive calls. The rule behind the calls is not given here.

Experiments:
[1] = Antiproliferative activity against human MUTU-I cells after 24 hrs by Alamar blue assay; format: functional, cell-based
[2] = (§1) Antiproliferative activity against human DG75 cells after 72 hrs by Alamar blue assay; format: functional, cell-based; conditions: DG-75, 72 h
MUTU-I [3] = experiment: (§2) Antiproliferative activity against human MUTU-I cells at 10 uM after 24 hrs by Alamar blue assay; format: functional
Method in brief: (§3)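 Cells were treated with a single 10 µM dose for 24 h. PBMCs came from healthy-donor blood by Ficoll density separation and were kept in IMDM with 10% FBS. Viability was read by Alamar Blue fluorescence (590 nm, ex 544 nm) against untreated cells. Three independent experiments were run, with a Student's t-test against vehicle.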

DG-75 [4] = experiment: Antiproliferative activity against human DG75 cells at 10 uM after 24 hrs by Alamar blue assay
PBMC = experiment: Antiproliferative activity against human PBMC at 10 uM after 24 hrs by Alamar blue assay; format: cell-based; method in brief: as §3
[5] = (§4) Induction of apoptosis in human MUTU-I cells assessed as accumulation at pre-G1 phase at 10 uM after 24 hrs using propidium iodide staining by FACS analysis; format: functional
Method in brief: (§5)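 Cells (7.5×10^5 per 5 mL) were treated, then washed in cold PBS and fixed overnight at 4 °C in 70% ethanol. They were stained with RNase A and propidium iodide for 30 min at 37 °C in the dark. Flow cytometry counted 10,000 gated cells, and the pre-G1 fraction was scored.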

[6] = as §2; format: functional; method in brief: as §3
[7] = Antiproliferative activity against human DG75 cells at 10 uM after 72 hrs by Alamar blue assay; format: functional, DG-75
DG-75 [8] = experiment: as §1; format: functional, cell-based
HL-60 [9] = experiment: Induction of apoptosis in human HL60 cells; format: functional, cell-based
HL-60 [10] = experiment: Induction of apoptosis in human HL60 cells expressing BCRP; format: functional, cell-based
HL-60 [11] = experiment: Induction of apoptosis in human HL60 cells expressing p-glycoprotein; format: functional, cell-based
MUTU-I [12] = experiment: Induction of apoptosis in human MUTU-I cells assessed as activation of caspase 3 and 7 at 10 uM after 8 hrs by Apotox-Glo Triplex assay; format: functional, cell-based
Method in brief: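 Cells were seeded at 10,000/well and treated at 10 µM for 8 h. Caspase-Glo reagent (Apotox-Glo Triplex) was added, followed by brief orbital shaking and 30 min at room temperature, then a luminescence read. Vinblastine 100 nM was the positive control, with a Student's t-test against vehicle.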

MUTU-I [13] = experiment: as §4; format: functional; method in brief: as §5

Compound	EC50 [1] [µM]	EC50 [2] [µM]	further results
CNC(=O)/C=C/C12c3ccccc3C(CC1C#N)c1ccccc12 (stereo unspecified)	> 100	> 100	
CC[C@]1(O)C[C@@H]2CN(CCc3c([nH]c4ccccc34)[C@@](C(=O)OC)(c3cc4c(cc3OC)N(C)[C@H]3[C@@](O)(C(=O)OC)[C@H](OC(C)=O)[C@]5(CC)C=CCN6CC[C@]43[C@@H]65)C2)C1 [VINBLASTINE]			Activity (MUTU-I [3]): Active; Activity (DG-75 [4]): Active; Activity (PBMC): Non-toxic; Activity [5]: 52.89%
O=C(O)C1C2c3ccccc3C(c3ccccc32)C1C(=O)O (stereo unspecified)	> 100		
CCOC(=O)C1C2c3ccccc3C(c3ccccc32)C1C(=O)OCC (stereo unspecified)	89.4	> 100	
CC(=O)O/N=C/C12c3ccccc3C(CC1C#N)c1ccccc12 (stereo unspecified)	34.6	> 100	
CN(C)CC1CC2c3ccccc3C1c1ccccc12 (stereo unspecified)	> 100	> 100	
CC(=O)OCC12c3ccccc3C(CC1C#N)c1ccccc12 (stereo unspecified)	12.8	> 100	
c1ccc2c(c1)C1CC(CN3CCCCC3)C2c2ccccc21 (stereo unspecified)	65.6	69.9	
COC(=O)C(CC(C)C)NC(=O)C1CC2c3ccccc3C1c1ccccc12 (stereo unspecified)	> 100		
Cc1ccc(N2CCN(C(=O)/C=C/c3c4ccccc4cc4ccccc34)CC2)cc1	38.5	> 100	
CCOC(=O)/C=C/C12c3ccccc3C(CC1C#N)c1ccccc12 (stereo unspecified)	45.6	> 100	
CNC(C)/C=C/c1c2ccccc2cc2ccccc12 (stereo unspecified)	62.9	> 100	
O=C(O)C(Cc1ccc(O)cc1)NC(=O)C1CC2c3ccccc3C1c1ccccc12 (stereo unspecified)	> 100		
Clc1ccc(COC(Cn2ccnc2)c2ccc(Cl)cc2Cl)c(Cl)c1 (stereo unspecified) [MICONAZOLE]			Activity [6]: >90%; Activity [7]: >90%
CN(CC1=CC2c3ccccc3C1c1ccccc12)C1CCCCC1	73.3	> 100	
COC(=O)C1=C(C(=O)OC)C2c3ccccc3C1c1ccccc12	> 100		Activity (DG-75 [8]): inactive
CNC(=O)CCC12c3ccccc3C(CC1C#N)c1ccccc12 (stereo unspecified)	> 100	> 100	
CCN(CC)CC1C2c3ccccc3C(c3ccccc32)C1CN(CC)CC (stereo unspecified)	65	51.8	
CCN(CC)C(=O)/C=C/c1c2ccccc2cc2ccccc12	21.5	9.3	
N#CC1CC2c3ccccc3C1(/C=N/O)c1ccccc12 (stereo unspecified)	20.4	> 100	
CCOC(=O)CCC12c3ccccc3C(CC1C#N)c1ccccc12 (stereo unspecified)	29.3	> 100	
CCNCC1CC2c3ccccc3C1c1ccccc12 (stereo unspecified)	> 100	> 100	
CN(CC1CC2c3ccccc3C1c1ccccc12)C1CCCCC1 (stereo unspecified)	23	35.5	Activity (HL-60 [9]): inactive; Activity (HL-60 [10]): inactive; Activity (HL-60 [11]): inactive
O=[N+]([O-])c1ccc(/C=C/c2c3ccccc3cc3ccccc23)cc1	8.8	> 100	
CNCC12c3ccccc3C(CC1C#N)c1ccccc12 (stereo unspecified)	> 100	> 100	
CN(C)C(=O)/C=C/c1c2ccccc2cc2ccccc12	24.9	> 100	
CCOC(=O)/C=C/c1c2ccccc2cc2ccccc12	27.1	> 100	

Compound	EC50 [1] [µM]	EC50 [2] [µM]	further results
CN1CCN(C(=O)C2CC3c4ccccc4C2c2ccccc23)CC1 (stereo unspecified)	> 100		
Clc1ccc(N2CCN(CC3CC4c5ccccc5C3c3ccccc34)CC2)cc1 (stereo unspecified)	> 100	> 100	
N#C/C=C/C12c3ccccc3C(CC1C#N)c1ccccc12 (stereo unspecified)	> 100	> 100	
CN(C)C(=O)C1C2c3ccccc3C(c3ccccc32)C1C(=O)N(C)C (stereo unspecified)	> 100		
O=C(/C=C/c1c2ccccc2cc2ccccc12)N1CCCCC1	1.9	> 100	Activity (MUTU-I [12]): Active; Activity [5]: 15.44%
CCN(CC)C(=O)O/N=C/C12c3ccccc3C(CC1C#N)c1ccccc12 (stereo unspecified)	28.4	3.1	Activity (MUTU-I [12]): inactive; Activity (HL-60 [9]): inactive; Activity (PBMC): Non-toxic; Activity (HL-60 [10]): inactive; Activity (MUTU-I [13]): inactive; Activity (HL-60 [11]): inactive
O=[N+]([O-])/C=C/c1c2ccccc2cc2ccccc12	3	1.5	Activity (MUTU-I [12]): Active; Activity (HL-60 [9]): Active; Activity (PBMC): Toxic; Activity (HL-60 [10]): Active; Activity [5]: 31.43%; Activity (HL-60 [11]): Active
CCOC(=O)N1CCN(C(=O)/C=C/c2c3ccccc3cc3ccccc23)CC1	5.4	11.6	Activity (MUTU-I [3]): Active; Activity (MUTU-I [12]): Active; Activity (HL-60 [9]): Active; Activity (DG-75 [4]): Active; Activity (PBMC): Non-toxic; Activity (HL-60 [10]): Active; Activity [5]: 54.7%; Activity (HL-60 [11]): Active
CC(=O)/C=C/c1c2ccccc2cc2ccccc12	21.8	7.6	
N#CC1CC2c3ccccc3C1(C=O)c1ccccc12 (stereo unspecified)	31.7	> 100	
CCN(CC)C(=O)C1C2c3ccccc3C(c3ccccc32)C1C(=O)N(CC)CC (stereo unspecified)	> 100		
CCOC(=O)C1=CC2c3ccccc3C1c1ccccc12	> 100		Activity (DG-75 [8]): inactive
C1=C(CN2CCCCC2)C2c3ccccc3C1c1ccccc12	31.5	10.2	
N#CC1CC2c3ccccc3C1(/C=N/OC(=O)c1ccccc1)c1ccccc12 (stereo unspecified)	80.5	95.3	
COC(=O)C(Cc1ccc(O)cc1)NC(=O)C1CC2c3ccccc3C1c1ccccc12 (stereo unspecified)	63	54.6	
c1ccc2c(c1)C1CC(CN3CCOCC3)C2c2ccccc21 (stereo unspecified)	23.5	8.8	
CN(C(=O)C1CC2c3ccccc3C1(C=O)c1ccccc12)C1CCCCC1 (stereo unspecified)	40.6	> 100	Activity (HL-60 [9]): Active; Activity (HL-60 [10]): Active; Activity (HL-60 [11]): Active
c1ccc(NCC2CC3c4ccccc4C2c2ccccc23)cc1 (stereo unspecified)	> 100	> 100	
CC(C)CC(NC(=O)C1CC2c3ccccc3C1c1ccccc12)C(=O)O (stereo unspecified)	> 100		
O=C(/C=C/c1c2ccccc2cc2ccccc12)N1CCCC1	18.7	32.5	
CN1CCN(C(=O)/C=C/c2c3ccccc3cc3ccccc23)CC1	7.6	62.1	Activity (MUTU-I [12]): inactive; Activity (HL-60 [9]): inactive; Activity (PBMC): Non-toxic; Activity (HL-60 [10]): inactive; Activity (MUTU-I [13]): inactive; Activity (HL-60 [11]): inactive
N#C/C=C/c1c2ccccc2cc2ccccc12	21.2	> 100	
O=C(O)C1CC2c3ccccc3C1c1ccccc12 (stereo unspecified)	> 100		
CNC(=O)/C=C/c1c2ccccc2cc2ccccc12	62.5	> 100	
N#CC1CC2c3ccccc3C1(CO)c1ccccc12 (stereo unspecified)	> 100	> 100	
CCOC(=O)C1CC2c3ccccc3C1c1ccccc12 (stereo unspecified)	55.4	> 100	
N#CC1CC2c3ccccc3C1(COC(=O)c1ccccc1)c1ccccc12 (stereo unspecified)	24.5	> 100	
